Measured values: PMC9276175 (Medicine, 2022)

What was measured:
HDAC1 = HDAC1 (Homo sapiens, UniProt Q13547); test: Enzymatic HDAC fluorogenic assay, HDAC1; format: biochemical
HDAC2 = HDAC2 (Homo sapiens, UniProt Q92769); test: Enzymatic HDAC fluorogenic assay, HDAC2; format: biochemical
HDAC3 = HDAC3 (Homo sapiens, UniProt O15379); test: Enzymatic HDAC fluorogenic assay, HDAC3; format: biochemical
HDAC4 = HDAC4 (Homo sapiens, UniProt P56524); test: Enzymatic HDAC fluorogenic assay, HDAC4; format: biochemical
HDAC6 = molecular target: T1, HDAC6 (Homo sapiens, UniProt Q9UBN7); test: Enzymatic HDAC fluorogenic assay, HDAC6; format: biochemical
T1 sequence (Q9UBN7 1-1215): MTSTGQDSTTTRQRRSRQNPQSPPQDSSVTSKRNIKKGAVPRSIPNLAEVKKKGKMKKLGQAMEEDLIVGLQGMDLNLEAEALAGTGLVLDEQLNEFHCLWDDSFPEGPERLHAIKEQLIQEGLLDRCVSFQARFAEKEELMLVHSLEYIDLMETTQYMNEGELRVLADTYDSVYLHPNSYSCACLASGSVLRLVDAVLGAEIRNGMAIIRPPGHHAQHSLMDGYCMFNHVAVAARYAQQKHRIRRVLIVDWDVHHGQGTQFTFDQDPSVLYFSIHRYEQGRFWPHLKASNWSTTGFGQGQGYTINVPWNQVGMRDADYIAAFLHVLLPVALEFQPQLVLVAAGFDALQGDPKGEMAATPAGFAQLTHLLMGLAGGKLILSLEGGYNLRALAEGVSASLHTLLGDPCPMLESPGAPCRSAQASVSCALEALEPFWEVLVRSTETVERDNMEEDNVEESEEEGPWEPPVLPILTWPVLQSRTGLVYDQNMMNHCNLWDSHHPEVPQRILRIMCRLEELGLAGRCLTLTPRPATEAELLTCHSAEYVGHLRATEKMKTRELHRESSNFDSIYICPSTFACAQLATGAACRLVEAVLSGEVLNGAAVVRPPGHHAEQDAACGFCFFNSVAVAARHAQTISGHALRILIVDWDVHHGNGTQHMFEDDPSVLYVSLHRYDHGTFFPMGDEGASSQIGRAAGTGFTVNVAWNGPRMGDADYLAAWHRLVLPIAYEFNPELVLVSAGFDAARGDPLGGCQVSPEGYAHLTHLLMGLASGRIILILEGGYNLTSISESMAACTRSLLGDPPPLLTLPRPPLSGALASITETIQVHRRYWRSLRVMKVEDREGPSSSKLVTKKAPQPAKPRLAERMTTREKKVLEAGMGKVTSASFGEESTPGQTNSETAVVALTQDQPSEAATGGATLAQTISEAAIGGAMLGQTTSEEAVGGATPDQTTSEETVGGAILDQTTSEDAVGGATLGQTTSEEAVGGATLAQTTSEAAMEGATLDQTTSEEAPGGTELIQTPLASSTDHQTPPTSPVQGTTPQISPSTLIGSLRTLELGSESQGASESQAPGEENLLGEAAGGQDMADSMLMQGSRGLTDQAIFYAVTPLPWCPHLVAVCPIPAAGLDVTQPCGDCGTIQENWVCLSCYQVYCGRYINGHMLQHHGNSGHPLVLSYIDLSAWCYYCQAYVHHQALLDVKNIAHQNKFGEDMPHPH

HDAC11 = molecular target: T2, HDAC11 (Homo sapiens, UniProt Q96DB2); test: Enzymatic HDAC fluorogenic assay, HDAC11; format: biochemical
T2 sequence (Q96DB2 1-347): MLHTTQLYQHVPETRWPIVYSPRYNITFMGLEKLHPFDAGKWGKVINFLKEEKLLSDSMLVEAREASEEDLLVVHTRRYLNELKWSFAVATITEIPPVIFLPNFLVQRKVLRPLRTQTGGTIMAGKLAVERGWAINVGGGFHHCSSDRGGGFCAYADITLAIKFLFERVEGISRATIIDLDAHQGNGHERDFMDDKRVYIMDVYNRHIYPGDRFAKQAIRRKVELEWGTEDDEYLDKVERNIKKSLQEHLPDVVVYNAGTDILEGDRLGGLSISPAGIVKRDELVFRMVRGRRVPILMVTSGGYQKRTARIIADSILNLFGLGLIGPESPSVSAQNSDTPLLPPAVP

MDA-MB-231 cells [1] = test: Cell proliferation assay; format: cell-based, human; details: for impaired MDA-MB-231 cell growth: 3 days; for anti-proliferative activity (in words): 1, 2 and 3 days
MDA-MB-231 cells [2] = test: Western blot of acetylation status and HDAC expression; format: cell-based, human; details: 24 hours
How it was run: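 MDA-MB-231 cells were treated 24 hours with test compound at 50–500 μM, with DMSO as negative control. Cells were lysed on ice in RIPA buffer (pH 7.6) with protease and phosphatase inhibitors. Protein (30 µg/lane) was run on SDS-PAGE and blotted to PVDF, then blocked in 5% skim milk/TBST. Antibodies against Ac-α-tubulin (Lys40), α-tubulin, Ac-histone H3 (Lys9), H3, HDAC1, HDAC6 and GAPDH were applied overnight, followed by HRP secondary and ECL detection.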

MDA-MB-231 cells [3] = test: Assessment of cell morphology; format: cell-based, human; details: 24 hours, dose-dependent, most significant at 300 to 500 μM

Chain of HDAC4 (P56524 627-1084 limits assumed): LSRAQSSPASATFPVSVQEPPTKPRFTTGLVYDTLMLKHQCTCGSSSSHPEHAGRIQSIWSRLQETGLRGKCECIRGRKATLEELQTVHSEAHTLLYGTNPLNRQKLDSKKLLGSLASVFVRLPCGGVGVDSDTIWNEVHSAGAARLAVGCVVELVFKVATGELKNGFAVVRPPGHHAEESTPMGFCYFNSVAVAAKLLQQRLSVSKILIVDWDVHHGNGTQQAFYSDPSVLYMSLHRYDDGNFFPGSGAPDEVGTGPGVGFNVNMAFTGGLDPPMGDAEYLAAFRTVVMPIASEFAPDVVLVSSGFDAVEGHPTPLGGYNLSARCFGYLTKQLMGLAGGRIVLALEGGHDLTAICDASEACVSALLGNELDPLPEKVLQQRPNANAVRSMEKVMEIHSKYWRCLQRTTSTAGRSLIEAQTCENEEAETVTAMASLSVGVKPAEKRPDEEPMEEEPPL
Chain of HDAC1 (Q13547 whole entry): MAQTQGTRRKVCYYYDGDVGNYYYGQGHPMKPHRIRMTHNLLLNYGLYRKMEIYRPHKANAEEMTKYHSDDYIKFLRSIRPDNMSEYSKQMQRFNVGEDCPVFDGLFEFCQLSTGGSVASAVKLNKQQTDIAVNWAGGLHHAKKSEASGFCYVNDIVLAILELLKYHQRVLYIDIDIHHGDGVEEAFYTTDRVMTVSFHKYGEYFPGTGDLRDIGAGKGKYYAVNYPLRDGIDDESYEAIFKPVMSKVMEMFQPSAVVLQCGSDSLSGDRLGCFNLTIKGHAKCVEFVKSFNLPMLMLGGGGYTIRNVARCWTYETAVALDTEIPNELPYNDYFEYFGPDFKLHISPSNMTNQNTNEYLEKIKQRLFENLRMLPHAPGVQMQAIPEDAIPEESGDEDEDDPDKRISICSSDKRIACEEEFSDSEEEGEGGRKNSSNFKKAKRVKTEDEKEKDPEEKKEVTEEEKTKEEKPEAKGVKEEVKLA
Chain of HDAC3 (O15379 whole entry): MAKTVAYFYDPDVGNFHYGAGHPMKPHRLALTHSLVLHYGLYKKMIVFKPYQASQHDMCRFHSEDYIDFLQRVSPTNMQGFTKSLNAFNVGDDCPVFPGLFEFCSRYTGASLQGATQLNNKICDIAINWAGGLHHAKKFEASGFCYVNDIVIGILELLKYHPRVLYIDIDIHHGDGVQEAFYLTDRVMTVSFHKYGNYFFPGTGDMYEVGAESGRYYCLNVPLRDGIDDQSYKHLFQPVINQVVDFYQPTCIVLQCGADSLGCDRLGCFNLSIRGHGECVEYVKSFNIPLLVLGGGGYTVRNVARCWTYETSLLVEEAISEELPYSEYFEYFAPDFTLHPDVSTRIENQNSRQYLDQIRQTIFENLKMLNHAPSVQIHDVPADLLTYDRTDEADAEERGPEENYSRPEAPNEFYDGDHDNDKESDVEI
Chain of HDAC3 (Q9Y618 395-489 partner limits assumed): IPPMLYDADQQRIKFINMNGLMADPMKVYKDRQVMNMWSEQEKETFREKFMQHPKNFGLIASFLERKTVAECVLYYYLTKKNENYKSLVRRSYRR
Chain of HDAC2 (Q92769 whole entry): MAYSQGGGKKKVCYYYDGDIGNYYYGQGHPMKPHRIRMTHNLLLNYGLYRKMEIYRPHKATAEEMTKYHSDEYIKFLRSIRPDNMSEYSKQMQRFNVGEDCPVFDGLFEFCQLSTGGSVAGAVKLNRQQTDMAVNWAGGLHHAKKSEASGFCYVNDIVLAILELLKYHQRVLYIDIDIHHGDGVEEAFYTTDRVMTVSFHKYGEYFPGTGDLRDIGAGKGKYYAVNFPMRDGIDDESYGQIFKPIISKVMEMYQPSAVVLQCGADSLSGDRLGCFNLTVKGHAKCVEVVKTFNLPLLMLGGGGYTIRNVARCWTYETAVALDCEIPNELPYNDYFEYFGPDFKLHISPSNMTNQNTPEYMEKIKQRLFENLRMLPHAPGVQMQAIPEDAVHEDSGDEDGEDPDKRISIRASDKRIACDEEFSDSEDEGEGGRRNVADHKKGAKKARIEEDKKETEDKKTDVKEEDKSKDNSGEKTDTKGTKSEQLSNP

SMILES | IC50 (HDAC1) [µM] | IC50 (HDAC2) [µM] | IC50 (HDAC3) [µM] | IC50 (HDAC4) [µM] | inhibition of class IIa HDAC (in words) (HDAC4) | IC50 (HDAC6) [µM] | inhibition of class IIb HDAC (in words) (HDAC6) | IC50 (HDAC11) [µM] | inhibition of class IV HDAC (in words) (HDAC11) | impaired MDA-MB-231 cell growth (MDA-MB-231 cells [1]; 500 μM) [%] | impaired MDA-MB-231 cell growth (MDA-MB-231 cells [1]; 1000 μM) [%] | anti-proliferative activity (in words) (MDA-MB-231 cells [1]; concentrations from 300 to 1000 μM) | anti-proliferative activity (in words) (MDA-MB-231 cells [1]; up to 100 μM concentration) | expression level of HDAC6 (MDA-MB-231 cells [2]; 500 μM) | expression level of HDAC6 (MDA-MB-231 cells [2]; 50 to 500 μM) | acetylation of α-tubulin (MDA-MB-231 cells [2]; concentrations ranging from 300 to 500 μM) | acetylation of Histone H3 (MDA-MB-231 cells [2]; up to 300 μM concentration) | morphological changes in cells (MDA-MB-231 cells [3]) | inhibition of class IV HDAC11 (in words) (HDAC11; up to 100 μM concentration)
O=C(CCCCCNC(=O)c1ccccc1O)Nc1ccccc1 [Compound 5, 2-Hydroxy-N-(6-oxo-6-(phenylamino)hexyl)benzamide] | 22.2 ± 2.69 | 27.3 ± 3.71 | 7.9 ± 2.57 | > 100 | failed to inhibit | > 100 | failed to inhibit | > 100 | failed to inhibit | 64 | 81 | mediocre dose- and time-dependent anti-proliferative activity | no anti-proliferative activity | significantly depleted the expression level of HDAC6 | decreased the expression level of HDAC6 in a dose-dependent manner | promoted the acetylation of α-tubulin | dose-dependently increased the acetylation of Histone H3 | more elongated and spindle-shaped | –
O=C(CCCCCCC(=O)Nc1ccccc1)NO [SAHA, Vorinostat, reference compound] | – | – | – | – | – | – | – | – | – | – | – | – | – | – | – | – | – | – | no inhibition
